Data as given in ChEMBL document CHEMBL1146206, “Synthesis, cytotoxicity, and antiviral activities of new neolignans related to honokiol and magnolol” (Bioorg Med Chem Lett, 2007).
The source made the active and inactive calls. The calls are words filed in the database; no cut-off is given here.

Legend:
SVR [1] = assay: Antiproliferative activity against mouse SVR cells at 10 ug/mL after 72 hrs; type: functional
Summary of the method: (§1)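 Immortalized endothelial SVR cells were seeded at 10^4 per well in 24-well dishes. The next day, the medium was replaced with fresh medium containing compound or controls. Cells were incubated for 72 h at 37 °C. Cell number was counted in triplicate with a Coulter counter, and results were expressed as percent inhibition of proliferation.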

CCRF-CEM = assay: Cytotoxicity against human CEM cells; type: cell-based
[2] = tested on: Human immunodeficiency virus 1; assay: Antiviral activity against HIV1 in human PBM cells; type: functional, organism-based; conditions: Human immunodeficiency virus 1, PBMC
[3] = Cytotoxicity against human PBM cells; type: cell-based; conditions: PBMC
SVR [4] = assay: Antiproliferative activity against mouse SVR cells at 15 ug/mL after 72 hrs; type: functional; summary of the method: as §1
Vero = assay: Cytotoxicity against Vero cells; type: cell-based; conditions: Chlorocebus sabaeus
SVR [5] = assay: Inhibition of tumor growth in SVR cells bearing mouse up to 100 mg/kg, ip after 30 days; type: functional, organism-based; parameters: dose 100 mg/kg
Summary of the method: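 Nude male mice, 6 weeks old, were inoculated in the flank with SVR cells. Once tumors were visible, about 1 week after inoculation, mice received 3 mg/day intraperitoneally or vehicle control. Treatment ran up to 100 mg/kg for 30 days. Tumor growth and toxicity were compared against vehicle-treated mice.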

Row | SMILES | inhibition at 10 µg/mL (SVR [1]) | IC50 (CCRF-CEM) | EC50 [2] | IC50 [3] | inhibition at 15 µg/mL (SVR [4]) | IC50 (Vero) | EC90 [2] | Activity (SVR [5])
1 | C=CCc1cc(-c2ccc(O)c(CC=C)c2)ccc1O | 45% | 23 µM | 19.4 µM | > 100 µM | 56% | 83.2 µM |  | 
2 | C=CCc1cc(C2(c3ccc(O)c(CC=C)c3)CCCCC2)ccc1O | 63% | 11 µM | 36.5 µM | 55.4 µM | 79% | 12.5 µM | 67.2 µM | 
3 | C=CCc1ccc(O)c(-c2cc(CC=C)ccc2O)c1 [MAGNOLOL] | 60% | 99.5 µM | 69.3 µM | 38.6 µM | 77% | 50.6 µM | > 100 µM | 
4 | C=CCc1cc(Cc2ccc(O)c(CC=C)c2)ccc1O | 75% | 15.1 µM | 13.6 µM | 33.7 µM | 74% | 1.9 µM | 35.1 µM | 
5 | C=CCc1cc(C(c2ccc(O)c(CC=C)c2)c2ccccn2)ccc1O | 25% | 16.5 µM | 35 µM | 16.8 µM | 46% | 14.8 µM | 67.2 µM | 
6 | C=CCc1cc(-c2cccc(CC=C)c2O)ccc1O | 74% | 17.9 µM | 23.4 µM | 36.7 µM | 81% | 11.4 µM | 81 µM | 
7 | C=CCc1cc(C(=C(Cl)Cl)c2ccc(O)c(CC=C)c2)ccc1O | 54% | 17.1 µM | 14.3 µM | 43.6 µM | 76% | 12.1 µM | 48.8 µM | 
8 | C=CCc1cc(C(C)(C)c2ccc(O)c(CC=C)c2)ccc1O | 33% | 5.8 µM | 4.1 µM | > 100 µM | 57% | 13 µM | 47.3 µM | 
9 | C=CCc1ccc(O)c(-c2ccc(O)c(CC=C)c2)c1 [HONOKIOL] | 60% | 10.9 µM | 3.3 µM | 16.1 µM | 85% | 22.5 µM |  | 
10 | C=CCc1cc(/C(CC)=C(\CC)c2ccc(O)c(CC=C)c2)ccc1O | 68% | 3.4 µM | 9.5 µM | > 100 µM | 89% | 3.7 µM | 30.9 µM | inactive
11 | C=CCc1cc(-c2ncc(O)cn2)ccc1O | 4.4% | > 100 µM | > 100 µM | 31.9 µM | 10% | > 100 µM | > 100 µM | 
12 | C=CCc1cccc(-c2cccc(CC=C)c2O)c1O | 41% | 10.4 µM | 34.8 µM | 45.9 µM | 57% | 19.8 µM | 63 µM | 
